ChEMBL document CHEMBL5360579, “Exploring the anticancer activity and the mechanism of action of pyrrolomycins F obtained by microwave-assisted total synthesis” (Eur J Med Chem, 2023)
The source made the active and inactive calls. The rule behind the calls is not given here.

How the values were obtained:
MCF7 [1] = test: Induction of morphological changes in human MCF7 cells assessed as reduction in cell clumps at 1 uM incubated for 48 hrs by inverted phase-contrast microscopic analysis; format: functional, cell-based
HCT-116 [2] = test: Cytotoxicity against human HCT-116 cells assessed as inhibition of cell proliferation incubated for 48 hrs by MTT assay; format: functional, cell-based; conditions: HCT-116, 48 h
In short: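 Cells kept in DMEM with 10% heat-inactivated FBS, penicillin/streptomycin, 37 °C, 5% CO2. Plated at 5×10^3 cells/well and left 24 h, then exposed 48 h to 80, 20, 5, 1.25, 0.31 and 0.078 µM (diluted from 5 mM DMSO stocks). MTT added for 2 h at 37 °C, formazan dissolved in DMSO, A570 read. Blank subtracted, viability taken relative to untreated cells. IC50 from a sigmoidal fit of % inhibition vs log concentration. Three experiments, each in triplicate.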

HCT-116 [3] = test: Induction of morphological changes in human HCT-116 cells assessed as appearance of elongated fusiform-shaped cells at 0.5 uM incubated for 48 hrs by scanning electron microscopic analysis; format: functional, cell-based
In short: (§1)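 HCT116 on coverslips, treated 48 h at 0.5 µM. Coverslips rinsed in PBS pH 7.4, fixed in 4% glutaraldehyde for 30 min at 4 °C, then imaged by scanning electron microscopy at 5000X and 20000X.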

[4] = Selectivity index, ratio of IC50 for hTERT-RPE1 cells to IC50 for human MCF7 cells; format: toxicity; conditions: hTERT-RPE1 cells versus MCF7 cells, read-out: Ratio IC50
In short: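 Ratio of the hTERT-RPE-1 MTT IC50 to the IC50 in HCT116 or MCF-7. Each IC50 comes from a 48 h MTT assay (0.078–80 µM, sigmoidal fit), three experiments in triplicate.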

MCF7 [5] = test: Induction of morphological changes in human MCF7 cells assessed as development of long elongations from filamentous protrusions resembling filopodia at 1 uM incubated for 48 hrs by inverted phase-contrast microscopic analysis; format: functional, cell-based
HCT-116 [6] = test: Induction of morphological changes in human HCT-116 cells assessed as intensive membrane ruffling and blebbing at 0.5 uM incubated for 48 hrs by scanning electron microscopic analysis; format: functional, cell-based; in short: as §1
HCT-116 [7] = test: Induction of cell death in human HCT-116 cells assessed as membrane blebbing at 0.5 uM incubated for 48 hrs by acridine orange and ethidium bromide staining based fluorescence microscopic analysis; format: functional
In short: (§2)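 HCT116 on coverslips (5×10^4 cells/well), 24 h attachment, then exposed 48 h to 0.5 µM. PBS-washed and stained a few minutes with a 1:1 mix of acridine orange (100 µg/mL) and ethidium bromide (100 µg/mL). Viewed at once by fluorescence microscopy at 640X, scoring green vs orange nuclei and punctate cytoplasmic staining.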

HCT-116 [8] = test: Induction of cell death in human HCT-116 cells assessed as chromatin condensation at 0.5 uM incubated for 48 hrs by acridine orange and ethidium bromide staining based fluorescence microscopic analysis; format: functional; in short: as §2
HCT-116 [9] = test: Induction of cell death in human HCT-116 cells assessed as effect on Bcl2 protein expression at 0.5 uM incubated for 48 hrs by Western blot analysis; format: functional, cell-based
HCT-116 [10] = test: Induction of morphological changes in human HCT-116 cells assessed as appearance of filamentous protrusions at 0.5 uM incubated for 48 hrs by inverted phase-contrast microscopic analysis; format: functional, cell-based
HCT-116 [11] = test: Induction of morphological changes in human HCT-116 cells assessed as increase in number of prominent vacuoles at 0.5 uM incubated for 48 hrs by inverted phase-contrast microscopic analysis; format: functional, cell-based
HCT-116 [12] = test: Induction of cell death in human HCT-116 cells assessed as loss of membrane integrity at 0.5 uM incubated for 48 hrs by acridine orange and ethidium bromide staining based fluorescence microscopic analysis; format: functional; in short: as §2
HCT-116 [13] = test: Induction of autophagy in human HCT-116 cells assessed as effect on Beclin-1 protein expression at 0.5 uM incubated for 48 hrs by Western blot analysis; format: functional, cell-based
HCT-116 [14] = test: Induction of apoptosis in human HCT-116 cells assessed as nuclear fragmentation at 0.5 uM incubated for 48 hrs by Hoechst 33342 staining based analysis; format: functional, cell-based
In short: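 HCT116 on coverslips at 5×10^4 cells/well, treated 48 h at 0.5 µM after 24 h attachment. PBS-washed, stained 10 min with Hoechst 33342 (final 1 µg/ml). Nuclei inspected at once by fluorescence microscopy at 640X for chromatin condensation and nuclear fragmentation.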

HCT-116 [15] = test: Induction of cell death in human HCT-116 cells assessed as increase in orange fluorescence at 0.5 uM incubated for 48 hrs by acridine orange and ethidium bromide staining based fluorescence microscopic analysis; format: functional; in short: as §2
HCT-116 [16] = test: Induction of intracellular ROS generation in human HCT-116 cells at IC50 measured after 48 hrs by DCFH-DA staining based fluorescence microscopic analysis; format: functional, cell-based
In short: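 HCT116 on coverslips at 5×10^4 cells/well, treated 48 h at the IC50 concentration. Loaded with 10 µM DCFH-DA for 30 min at 37 °C, then imaged by fluorescence microscopy at 640X.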

MCF7 [17] = test: Induction of morphological changes in human MCF7 cells assessed as appearance of filamentous protrusions at 1 uM incubated for 48 hrs by inverted phase-contrast microscopic analysis; format: functional, cell-based
HCT-116 [18] = test: Induction of morphological changes in human HCT-116 cells assessed as massive vacuolization at 0.5 uM incubated for 48 hrs by scanning electron microscopic analysis; format: functional, cell-based; in short: as §1
HCT-116 [19] = test: Induction of autophagy in human HCT-116 cells assessed as upregulation of Atg-7 protein expression at 0.5 uM incubated for 48 hrs by Western blot analysis; format: functional, cell-based
HCT-116 [20] = test: Induction of autophagy in human HCT-116 cells assessed as upregulation of Beclin-1 protein expression at 0.5 uM incubated for 48 hrs by Western blot analysis; format: functional, cell-based
HCT-116 [21] = test: Induction of autophagy in human HCT-116 cells assessed as upregulation of LC3-II expression at 0.5 uM incubated for 48 hrs by Western blot analysis; format: functional, cell-based
HCT-116 [22] = test: Induction of autophagy in human HCT-116 cells assessed as downregulation of LC3B-I expression at 0.5 uM incubated for 48 hrs by Western blot analysis; format: functional, cell-based

Row | SMILES | Activity (MCF7 [1]) | IC50 (HCT-116 [2]) | Activity (HCT-116 [3]) | selectivity ratio [4] | Activity (MCF7 [5]) | Activity (HCT-116 [6]) | Activity (HCT-116 [7]) | Activity (HCT-116 [8]) | Activity (HCT-116 [9]) | Activity (HCT-116 [10]) | Activity (HCT-116 [11]) | Activity (HCT-116 [12]) | Activity (HCT-116 [13]) | Activity (HCT-116 [14]) | Activity (HCT-116 [15]) | Activity (HCT-116 [16]) | Activity (MCF7 [17]) | Activity (HCT-116 [18]) | Activity (HCT-116 [21]) | Activity (HCT-116 [22]) | further results
1 | O=C(c1cc(Br)ccc1O)c1[nH]c(Br)c(Cl)c1Br | Active | 490 nM | Active | ~100 | Active | Active | Active | inactive | Active | Active | Active | Active | Active | inactive | Active | Active | Active | Active |  |  | 
2 | O=C(c1cc(Br)ccc1O)c1[nH]c(Br)c(Br)c1Br | Active | 350 nM | Active | ~100 | Active | Active | Active | inactive | Active | Active | Active | Active | Active | inactive | Active | Active | Active | Active |  |  | 
3 | O=C(c1cc(Br)cc(Br)c1O)c1[nH]c(Br)c(Br)c1Br | Active | 1300 nM | Active |  | Active | Active | Active | inactive | Active | Active | Active | Active |  | inactive | Active | Active | Active | Active |  |  | Activity (HCT-116 [19]): Active; Activity (HCT-116 [20]): Active
4 | O=C(c1cc(Br)ccc1O)c1[nH]c(Cl)c(Br)c1Br | Active | 410 nM | Active | ~100 | Active | Active | Active | inactive | Active | Active | Active | Active | Active | inactive | Active | Active | Active | Active | Active | Active | 
5 | O=C(c1cc(Br)ccc1O)c1[nH]c(Cl)c(Cl)c1Br | Active | 880 nM | Active | ~100 | Active | Active | Active | inactive | Active | Active | Active | Active | Active | inactive | Active | Active | Active | Active | Active | Active | 
